From PubChem
NR2E3 ag-1: NR2E3 agonists in two-hybrid cells, primary screen, cell-based, luminescence, CHO-S, Gal4-NCOR/VP16-NR2E3; Photoreceptor-specific nuclear receptor (Homo sapiens), Q9Y5X4; luciferase; inhibition of corepressor binding, % at 3.98 µM; 360,000 tested, 0.35% active; AID 602229, 2012;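 active = inhibition above the mean of all tested compounds plus 3 SD, cut at about 70% in these data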;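 also: 0% = DMSO with NR2E3 transfected cells and 100% = cells lacking NR2E3 construct; higher means lower luciferase signal from less NR2E3 corepressor binding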
Target sequence (Q9Y5X4 whole entry, looked up, the tested form may be a part): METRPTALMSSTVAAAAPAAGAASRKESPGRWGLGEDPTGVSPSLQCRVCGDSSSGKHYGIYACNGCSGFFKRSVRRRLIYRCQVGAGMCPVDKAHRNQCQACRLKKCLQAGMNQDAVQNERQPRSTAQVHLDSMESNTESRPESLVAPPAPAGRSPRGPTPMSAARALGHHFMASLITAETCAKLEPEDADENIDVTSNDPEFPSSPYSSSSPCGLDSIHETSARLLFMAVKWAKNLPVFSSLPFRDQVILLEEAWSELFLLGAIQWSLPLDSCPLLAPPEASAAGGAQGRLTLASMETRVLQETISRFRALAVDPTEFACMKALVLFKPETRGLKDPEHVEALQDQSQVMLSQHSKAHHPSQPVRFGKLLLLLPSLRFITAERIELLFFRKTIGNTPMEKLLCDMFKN
PG9 binder: binders of HIV-1 gp120 antibody PG9, primary screen, biochemical, TR-FRET. TR-FRET gp120-PG9 antibody binding. HIV-1 gp120 / PG9 antibody interaction. 360,000 tested, 0.43% active. inhibition, % at 6.7 µM. AID 624416, 2012; in the data active = inhibition above about 8.5%
NR2E3 ag-2: inhibitors of NR2E3-RetCOR corepressor binding, primary screen, NR2E3 agonist project, biochemical, TR-FRET, GST-NR2E3, biotin-RetCOR. 1536-well. inhibition of corepressor binding, % at 4.78 µM. 320,000 tested, 0.12% active;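 active = percent inhibition above the cutoff of mean plus 3 SD of all tested compounds, set per screening campaign, cut at about 20% in these data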;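 also: 0% = DMSO wells and 100% = biotin wells as full block of FRET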
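Test system: GST-NR2E3 and biotin-RetCOR proteins | Quantity: 1.35 nM GST-tagged NR2E3 final | Medium: Tris pH 7.5 | Also added: 7 nM biotin-RetCOR | Dosing: Compound at 4.8 µM, single dose | Timing: 5 h at 4 °C | Detection: Time-resolved FRET | Read-out basis: Percent inhibition | Benchmarks: Biotin wells as high control, 0.6% DMSO wells as low control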
NR1D1 modulator: modulators of Rev-erb alpha DNA binding, primary screen, biochemical, FITC-DNA, fluorescence polarization, uHTS; Nuclear receptor subfamily 1 group D member 1 (Homo sapiens), P20393; Rev-erbα–FITC-DNA binding, 90 min; activity, % at 10 µM; 370,000 tested, 0.79% active;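 active = activity above about 14%, limit read from the data; passing the limit was not always enough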;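 also: 0% = DMSO wells with 35 nM protein and 100% = DMSO wells with 750 nM protein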
NR2E3 ag conf: NR2E3 agonist confirmation in cells, cell-based, luminescence, CHO-S two-hybrid. 2,300 tested, 51% active. inhibition, % at 3.98 µM. shares compounds with NR2E3 ag-1. CHO-S mammalian two-hybrid NR2E3-NCOR, luciferase luminescence;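 active = average inhibition above a cutoff equal to the mean inhibition of all tested compounds plus one SD, cut at about 70% in these data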;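 also: 0% = DMSO in NR2E3 cells and 100% = DMSO in cells lacking NR2E3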
VP16 counter: GAL4-VP16 reporter modulators, confirmation, counter-screen for NR2E3 agonist project, cell-based, luminescence, CHO-S, high throughput | shares compounds with NR2E3 ag-1 | CHO-S GAL4-VP16 luciferase reporter | inhibition, % at 3.98 µM | 2,300 tested, 29% active | AID 624379, 2012;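 active = mean inhibition above a cutoff equal to the average over all tested compounds plus one standard deviation, cut at about 70% in these data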;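 also: luciferase from a UAS reporter driven by GAL4-VP16 transactivation; 0% = DMSO with VP16-transfected cells and 100% = DMSO with cells lacking VP16; higher means less reporter light so more repression of VP16 activity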
Starred values were filed as active, the others as inactive. A selection: hits, their analogues and other compounds. The true share with any hit is near 1.4%.

Cc1ccccc1NC(=S)NCCC(c1ccccc1)c1ccccc1 was read as NR2E3 ag-1 50, PG9 binder 0, NR2E3 ag-2 0, NR1D1 modulator 2, NR2E3 ag conf 11 and VP16 counter 10.
`COc1ccc(/C(C)=N/NC(=S)NCCc2ccccc2)cc1` gave NR2E3 ag-1 70, PG9 binder 0, NR2E3 ag-2 1, NR1D1 modulator 0, NR2E3 ag conf 2 and VP16 counter 1.
For Cc1ccc(C2C(/C=C3/SC(=S)NC3=O)=C(c3cccs3)Oc3ccccc32)cc1 (stereo not drawn) the results were NR2E3 ag-1 74*, PG9 binder 0, NR2E3 ag-2 0, NR1D1 modulator 4, NR2E3 ag conf 87* and VP16 counter 61.
For COc1ccc(NS(=O)(=O)c2ccc3c(c2)NC(=O)CCS3)cc1Cl the results were NR2E3 ag-1 60, PG9 binder 1, NR2E3 ag-2 -3, NR1D1 modulator -5, NR2E3 ag conf 34 and VP16 counter 34.
For CS(=O)(=O)N1CCc2cc(S(=O)(=O)Nc3ccc4c(c3)OCCO4)ccc21 the results were NR2E3 ag-1 53, PG9 binder 0, NR2E3 ag-2 0, NR1D1 modulator -4, NR2E3 ag conf 44 and VP16 counter 33.
Cc1ccc(S(=O)(=O)N2[C@@H](c3ccc(Cl)cc3)C(C(=O)O)=CC[C@H]2c2ccc(Cl)cc2)cc1 was read as NR2E3 ag-1 62, PG9 binder 1, NR2E3 ag-2 -1, NR1D1 modulator 3, NR2E3 ag conf 24 and VP16 counter 22.
For CN1C(=O)C[C@@](C#N)(C(=O)N2CCOCC2)[C@H]1c1ccccc1 the results were NR1D1 modulator 0.
For CCCCOc1ccc(S(=O)(=O)Nc2cccnc2)cc1 the results were NR2E3 ag-1 94*, PG9 binder -2, NR2E3 ag-2 3, NR1D1 modulator -2, NR2E3 ag conf 90* and VP16 counter 74*.
For Cc1ccc(S(=O)(=O)n2ccc3c(OCCOCCNCc4ccc(F)cc4)cccc32)cc1 the results were NR2E3 ag-1 63, PG9 binder -1, NR2E3 ag-2 -2, NR1D1 modulator 0, NR2E3 ag conf 34 and VP16 counter 40.
O=C(CC(Nc1ccc(Cl)cc1Cl)C(=O)O)c1ccccc1 (stereo not drawn) was read as NR2E3 ag-1 59, PG9 binder 1, NR2E3 ag-2 2, NR1D1 modulator -5, NR2E3 ag conf 40 and VP16 counter 26.
`COc1cccc(C(=O)c2ccccc2C(=O)O)c1` gave NR2E3 ag-1 0, PG9 binder -2 and NR1D1 modulator -4.
CCCCNC(=O)C1(C(=O)C2CC2)CC(c2ccccc2C(F)(F)F)=NO1 (stereo not drawn) was read as NR1D1 modulator -4.
For O=Nc1ccc(O)c2ncccc12 the results were NR2E3 ag-1 55, PG9 binder -4, NR2E3 ag-2 -5, NR1D1 modulator -3, NR2E3 ag conf 58 and VP16 counter 21.
Screening Cc1ccc(NC(=O)NC2CC(=O)N(c3ccc4c(c3)OCCO4)C2)cc1C (stereo not drawn) returned NR2E3 ag-1 54, PG9 binder 1, NR2E3 ag-2 -3, NR1D1 modulator 2, NR2E3 ag conf 32 and VP16 counter 6.
`O=C(NC(c1cccnc1)C(F)(F)F)c1cc(COc2ccc3c(c2)CCCC3)on1` (stereo not drawn) gave NR2E3 ag-1 96*, PG9 binder -2, NR2E3 ag-2 0, NR1D1 modulator -2, NR2E3 ag conf 97* and VP16 counter 79*.
CC(C)(C)N1Cc2nnn(Cc3ccccc3)c2-c2cc(N3CCCCC3)ccc2S1(=O)=O was read as NR1D1 modulator 2.
`O=c1c2cc3cc(Cl)ccc3nc2ncn1Cc1ccc(Oc2ccccc2)cc1` gave NR1D1 modulator 6.
For CSCc1cc(N(C)c2ccccc2)nc(-c2ccccn2)n1 the results were NR2E3 ag-1 109*, PG9 binder -2, NR2E3 ag-2 2, NR1D1 modulator -3, NR2E3 ag conf 38 and VP16 counter 19.
Screening CNc1sc(C(=O)c2cccs2)c(N)c1-c1nc2ccccc2s1 returned NR2E3 ag-1 51, PG9 binder 0, NR2E3 ag-2 7, NR1D1 modulator 4, NR2E3 ag conf -16 and VP16 counter -40.
